Data published in ChEMBL document CHEMBL4190402, “Development of a Novel Human Parathyroid Hormone Receptor 1 (hPTHR1) Agonist (CH5447240), a Potent and Orally Available Small Molecule for Treatment of Hypoparathyroidism” (J Med Chem, 2018).
pEC50: −log10 of the molar value. ≈ marks a conversion by molar mass, not a printed value. Calls of active or inactive are those of the source. The rule behind the calls is not given here.

Legend:
[1] = system: LLC-PK1; assay: Induction of cAMP production in porcine LLC-PK1 cells after 20 mins by enzyme immunoassay; format: functional, cell-based; details: Sus scrofa
How it was run: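 Counter-screen on parent LLC-PK1 cells lacking hPTHR1. Conditions match the HKRK-B7 assay: 20 min at 37°C in IBMX-containing assay medium, then cAMP read by EIA.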

[2] = target: T1, Parathyroid hormone/parathyroid hormone-related peptide receptor (Homo sapiens) (UniProt Q03431); assay: (§1) Agonist activity at human PTHR1 expressed in HKRKB7 cells assessed as accumulation of intracellular cAMP after 20 mins by enzyme immunoassay; format: functional, cell-based
T1 sequence (whole entry): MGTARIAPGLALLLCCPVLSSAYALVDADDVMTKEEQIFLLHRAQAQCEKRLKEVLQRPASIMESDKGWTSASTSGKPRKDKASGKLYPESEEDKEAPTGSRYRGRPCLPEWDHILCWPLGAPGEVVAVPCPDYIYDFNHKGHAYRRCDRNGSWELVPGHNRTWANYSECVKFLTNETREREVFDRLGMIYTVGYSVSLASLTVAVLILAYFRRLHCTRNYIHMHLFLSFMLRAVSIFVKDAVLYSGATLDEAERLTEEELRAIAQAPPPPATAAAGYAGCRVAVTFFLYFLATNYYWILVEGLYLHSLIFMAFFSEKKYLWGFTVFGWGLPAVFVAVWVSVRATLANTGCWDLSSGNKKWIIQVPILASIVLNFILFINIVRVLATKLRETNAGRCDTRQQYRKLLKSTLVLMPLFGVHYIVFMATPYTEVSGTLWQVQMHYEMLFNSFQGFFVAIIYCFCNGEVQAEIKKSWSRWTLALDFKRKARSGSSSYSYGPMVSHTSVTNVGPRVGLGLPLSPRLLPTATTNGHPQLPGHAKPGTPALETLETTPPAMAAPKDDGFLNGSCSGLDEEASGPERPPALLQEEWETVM
How it was run: (§2)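 HKRK-B7 cells (LLC-PK1 stably expressing hPTHR1), 1.0 x 10^3 per well, seeded overnight, then exposed to serially diluted compound in McCoy's 5A with 2 mg/ml BSA, 1 mmol/l IBMX and 2 mmol/l HEPES for 20 min at 37°C. Cells washed, frozen, lysed in 50 mmol/l HCl, cAMP read by EIA.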

[3] = target: T1, Parathyroid hormone/parathyroid hormone-related peptide receptor (Homo sapiens); assay: Agonist activity at human PTHR1 expressed in HKRKB7 cells assessed as accumulation of intracellular cAMP at 1 mM after 20 mins by enzyme immunoassay relative to human PTH (1 to 34 residues); format: functional, cell-based; how it was run: as §2
[4] = target: T2, Parathyroid hormone/parathyroid hormone-related peptide receptor (Homo sapiens, UniProt Q03431); assay: as §1; format: functional, cell-based; how it was run: as §2
T2 sequence (Q03431 whole entry): T1 sequence (whole entry)

[5] = Solubility of the compound in PBS at pH 6.5 at 1 mM by HPLC-UV analysis; format: physicochemical; details: for solubility: buffer, pH 6.5, 1000 µM, BLD = below limit of detection; for solubility at 1000 µM: PBS, pH 6.5
How it was run: (§3)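 A 1 mM DMSO stock (50 µL) was freeze-dried, then the residue taken up in 50 mM PBS pH 6.5 or FaSSIF pH 6.5. Sonicated 10 min, shaken 2 h, centrifuged, filtered. Filtrate concentration determined by HPLC-UV against each compound's calibration curve.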

[6] = Solubility of the compound in FaSSIF at 1 mM by HPLC-UV analysis; format: physicochemical; details: for solubility at 1000 µM: FaSSIF; how it was run: as §3
[7] = Intrinsic clearance in human liver microsomes assessed per mg protein at 1 uM after 30 mins in absence of NADPH by LC-MS/MS analysis; format: ADME, microsome; details: liver microsomes, read-out: CLH
[8] = Intrinsic clearance in human liver microsomes assessed per mg protein at 1 uM after 30 mins in presence of NADPH by LC-MS/MS analysis; format: ADME, microsome; details: read-out: CLH
[9] = system: Rattus norvegicus; assay: In vivo agonist activity at PTHR1 in Crl:CD(SD) rat TPTX model assessed as decrease in serum phosphorus levels 9 nmol/kg, sc administered as single dose measured after 24 hrs by xanthine oxidase method; format: functional, organism-based
How it was run: (§4)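 Female 6-week-old Crl:CD(SD) rats after surgical TPTX; those with serum Ca <8.0 mg/dl at day 5 were used, and treatment began day 6. Single sc dose of hPTH(1-34) at 9 nmol/kg, or phosphate-citrate buffer pH 6.0 vehicle, n=5 per group. Jugular blood taken under isoflurane before dosing and at 0.5–24 h. Serum Ca measured by o-CPC, Pi by xanthine oxidase. Mean ± SEM.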

[10] = system: Rattus norvegicus; assay: In vivo agonist activity at PTHR1 in Crl:CD(SD) rat TPTX model assessed as increase in serum calcium levels at 9 nmol/kg, sc administered as single dose measured after 24 hrs by o-cresolphthalein complexone method; format: functional, organism-based; how it was run: as §4

Row | EC20 [2] [µM] | Activity [3] [%] | pEC50 [4] | microsomal CLint at 1 µM [8] [µL/min/mg] | Structure (SMILES) | Activity [1] | further results
1 | > 1000 | – | – | – | O=C1NC(C2CCCCC2)=NC12CCN(S(=O)(=O)CCc1ccncc1)CC2 | inactive | –
2 | – | 1.3 | – | – | O=C(O)c1ccc(C2=NC3(CCN(S(=O)(=O)c4cccc(Cl)c4)CC3)C(=O)N2)cc1 | inactive | –
3 | 240 | – | < 3.00 | 62 | Cc1cc(N2CCNC2=O)cc(C)c1CCS(=O)(=O)N1CCC2(CC1)N=C(C1CCCCC1)NC2=O | inactive | solubility [5]: Bld; solubility ([6]; simulated gi fluid, 1000 µM, BLD = below limit of detection): Bld; microsomal CLint at 1 µM [7]: 3.4 µL/min/mg
4 | 150 | – | – | – | O=C1NC(c2ccc(Cl)cc2Cl)=NC12CCN(S(=O)(=O)CCc1cccc3ccccc13)CC2 | inactive | –
5 | – | 18 | – | – | O=C1NC(c2ccccc2Cl)=NC12CCN(S(=O)(=O)c1cccc(Cl)c1)CC2 | inactive | –
6 | 140 | 45 | – | – | O=C1NC(C2CCCCC2)=NC12CCN(S(=O)(=O)c1cccc(Cl)c1)CC2 | inactive | –
7 | 220 | – | – | – | O=C1NC(C2CCCCC2)=NC12CCN(S(=O)(=O)c1cccc3ccccc13)CC2 | inactive | –
8 | 240 | – | – | – | O=C1NC(C2CCCCC2)=NC12CCN(S(=O)(=O)CCc1ccccc1)CC2 | inactive | –
9 | 6.4 | – | 4.59 | 39 | CC(=O)Nc1cc(C)c(CCS(=O)(=O)N2CCC3(CC2)N=C(C2CCCCC2)NC3=O)c(C)c1 | inactive | solubility at 1000 µM [5]: 8 µg/mL (≈ 16.4 µM); solubility at 1000 µM [6]: 38 µg/mL (≈ 77.8 µM); microsomal CLint at 1 µM [7]: 18 µL/min/mg
10 | 11 | – | 4.30 | 46 | CC(=O)Nc1ccc(CCS(=O)(=O)N2CCC3(CC2)N=C(C2CCCCC2)NC3=O)c(C)c1 | inactive | solubility at 1000 µM [5]: 280 µg/mL (≈ 590 µM); solubility at 1000 µM [6]: 400 µg/mL (≈ 843 µM); microsomal CLint at 1 µM [7]: 33 µL/min/mg
11 | 530 | 23 | < 3.00 | – | O=C1NC(c2ccc(Cl)cc2Cl)=NC12CCN(S(=O)(=O)c1cccc(Cl)c1)CC2 | inactive | –
12 | 15 | – | – | 300 | O=C1NC(C2CCCCC2)=NC12CCN(S(=O)(=O)CCc1cccc3ccccc13)CC2 | inactive | solubility [5]: Bld; solubility at 1000 µM [6]: 3.1 µg/mL (≈ 6.83 µM)
13 | – | 1 | – | – | O=C1NC(c2ccncc2)=NC12CCN(S(=O)(=O)c1cccc(Cl)c1)CC2 | inactive | –
14 | > 1000 | – | – | – | O=C1NC(C2CCCCC2)=NC12CCN(S(=O)(=O)Cc1ccccc1)CC2 | inactive | –
15 | – | 1.9 | – | – | O=C1NC(c2ccccc2)=NC12CCN(S(=O)(=O)c1cccc(Cl)c1)CC2 | inactive | –
16 | – | 22 | – | – | O=C1NC(c2ccc(Cl)cc2)=NC12CCN(S(=O)(=O)c1cccc(Cl)c1)CC2 | inactive | –
17 | – | – | – | – | CC[C@H](C)[C@H](NC(=O)[C@H](CCC(=O)O)NC(=O)[C@H](CO)NC(=O)[C@@H](NC(=O)[C@@H](N)CO)C(C)C)C(=O)N[C@@H](CCC(N)=O)C(=O)N[C@@H](CC(C)C)C(=O)N[C@@H](CCSC)C(=O)N[C@@H](Cc1cnc[nH]1)C(=O)N[C@@H](CC(N)=O)C(=O)N[C@@H](CC(C)C)C(=O)NCC(=O)N[C@@H](CCCCN)C(=O)N[C@@H](Cc1cnc[nH]1)C(=O)N[C@@H](CC(C)C)C(=O)N[C@@H](CC(N)=O)C(=O)N[C@@H](CO)C(=O)N[C@@H](CCSC)C(=O)N[C@@H](CCC(=O)O)C(=O)N[C@@H](CCCNC(=N)N)C(=O)N[C@H](C(=O)N[C@@H](CCC(=O)O)C(=O)N[C@@H](Cc1c[nH]c2ccccc12)C(=O)N[C@@H](CC(C)C)C(=O)N[C@@H](CCCNC(=N)N)C(=O)N[C@@H](CCCCN)C(=O)N[C@@H](CCCCN)C(=O)N[C@@H](CC(C)C)C(=O)N[C@@H](CCC(N)=O)C(=O)N[C@@H](CC(=O)O)C(=O)N[C@H](C(=O)N[C@@H](Cc1cnc[nH]1)C(=O)N[C@@H](CC(N)=O)C(=O)N[C@@H](Cc1ccccc1)C(=O)O)C(C)C)C(C)C | – | Activity [9]: Active; Activity [10]: Active
18 | 8.1 | – | 4.17 | 23 | Cc1cc(N(C)C(N)=O)cc(C)c1CCS(=O)(=O)N1CCC2(CC1)N=C(C1CCCCC1)NC2=O | inactive | solubility at 1000 µM [5]: 290 µg/mL (≈ 576 µM); solubility at 1000 µM [6]: 450 µg/mL (≈ 893 µM)
19 | 30 | – | < 3.00 | 100 | Cc1ccccc1CCS(=O)(=O)N1CCC2(CC1)N=C(C1CCCCC1)NC2=O | inactive | solubility at 1000 µM [5]: 11 µg/mL (≈ 26.3 µM); solubility at 1000 µM [6]: 15 µg/mL (≈ 35.9 µM)
20 | – | 35 | – | – | C[C@H]1CC[C@H](C2=NC3(CCN(S(=O)(=O)c4cccc(Cl)c4)CC3)C(=O)N2)CC1 | inactive | –
